Experimental data published in ChEMBL document CHEMBL3108685, “Exploring the chemical space of G-quadruplex binders: discovery of a novel chemotype targeting the human telomeric sequence” (J Med Chem, 2013).
Active and inactive are the calls of the source. No cut-off for these calls is given here.

Assays:
Homo sapiens [1] = organism: Homo sapiens; experiment: Binding affinity to human kit2 G-quadruplex DNA assessed as change in melting temperature at 10 uM by FRET assay
Summary of the method: (§1)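 FRET melting: target oligos labelled 5′-DABCYL / 3′-fluorescein, 0.25 μM, with ligand in 50 mM potassium buffer (10 mM LiOH, 50 mM KCl, pH 7.4). Samples denatured at 95 °C for 5 min, cooled slowly overnight, then ramped to 90 °C and back to 30 °C at 0.2 °C/min. Excitation 488 nm, emission 520 nm. Tm taken from first derivative; at least three repeats, errors ±0.2 °C.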

Homo sapiens [2] = organism: Homo sapiens; experiment: Binding affinity to human c-myc G-quadruplex DNA assessed as change in melting temperature at 10 uM by FRET assay; summary of the method: as §1
Homo sapiens [3] = organism: Homo sapiens; experiment: Binding affinity to human TBA G-quadruplex DNA assessed as change in melting temperature at 10 uM by FRET assay; summary of the method: as §1
Homo sapiens [4] = organism: Homo sapiens; experiment: Binding affinity to human kit1 G-quadruplex DNA assessed as change in melting temperature at 10 uM by FRET assay; summary of the method: as §1
Homo sapiens [5] = organism: Homo sapiens; experiment: Displacement of thiazole orange from human Tel24 G-quadruplex DNA up to 28 uM by fluorescent intercalator displacement assay
Summary of the method: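 Tel24 unlabelled (0.6 μM) preloaded with thiazole orange (1.2 μM) in 10 mM Tris, 50 mM KCl, pH 7.4. Ligand added in increasing amounts and fluorescence emission followed. Displacement % = 100 − (F/F0 × 100), with F0 the signal before ligand, plotted against concentration. At least three repeats, each in triplicate.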

Homo sapiens [6] = organism: Homo sapiens; experiment: Binding affinity to human Tel24 G-quadruplex DNA assessed as change in melting temperature up to 20 uM by FRET assay; summary of the method: as §1
BJ [7] = experiment: Induction of DNA damage response in human BJ cells expressing SV40 early region protein HELT assessed as phosphorylation of gamma H2AX at 1 uM after 24 hrs by DAPI staining-based immunofluorescence analysis relative to control; assay type: functional
Summary of the method: (§2)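 BJ-HELT and BJ-hTERT fibroblasts grown in D-MEM with 10% FCS and 2 mM glutamine, exposed to 1 μM for 24 h. Cells fixed in 2% formaldehyde, permeabilized with 0.25% Triton X-100, stained with anti-γH2AX plus FITC secondary, and counterstained with DAPI. 200 cells scored on triplicate slides. Mean ± SD of at least three experiments.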

BJ [8] = experiment: Induction of DNA damage response in human BJ cells expressing human TERT assessed as phosphorylation of gamma H2AX at 1 uM after 24 hrs by DAPI staining-based immunofluorescence analysis; assay type: cell-based; summary of the method: as §2
Homo sapiens [9] = organism: Homo sapiens; experiment: Binding affinity to human Tel24 G-quadruplex DNA assessed as change in DNA topology by CD spectroscopic analysis
Summary of the method: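 CD spectra recorded at 25 °C, 220–320 nm, on annealed Tel24 (40 μM) with or without an excess of ligand. Buffer 10 mM Tris-HCl, 50 mM KCl, pH 7.4; 1 mm path length. Average of three scans, buffer baseline subtracted. Time constant 4 s, bandwidth 2 nm, scan rate 20 nm min−1.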

BJ [10] = experiment: Cytotoxicity against human BJ cells expressing human TERT assessed as cell viability up to 3 uM after 4 days by MTT assay; assay type: cell-based; conditions: 96 h
Summary of the method: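 BJ-hTERT cells seeded at 3 × 10^3 per well and treated 24 h later with 0, 1, 2 or 3 μM for 4 days. MTT (5 mg/mL stock in PBS) added, followed by 4 h at 37 °C. Formazan dissolved in isopropanol and OD read at 540 nm. Mean ± SD of three experiments.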

Homo sapiens [11] = organism: Homo sapiens; experiment: Binding affinity to human Tel24 G-quadruplex DNA assessed as change in melting temperature at 10 uM by FRET assay; summary of the method: as §1
HeLa = experiment: Cytotoxicity against human HeLa cells assessed as inhibition of cell survival after 4 days by clonogenic assay; assay type: functional, cell-based
Summary of the method: (§3)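 Cells seeded at 5 × 10^2 per 60 mm dish and treated 24 h later across a dose series for 4 days, then colony formation scored. Surviving fraction = treated/control absolute survival. IC50 from dose–response. Mean ± SD of three independent experiments.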

Homo sapiens [12] = organism: Homo sapiens; experiment: Binding affinity to human Tel24 G-quadruplex DNA at 2:1 ligand/DNA ratio by NMR analysis
BJ [13] = experiment: Induction of telomere dysfunction induced foci in human BJ cells expressing SV40 early protein HELT assessed as increase in gamma H2AX/TRF1 co-localization at 1 uM by deconvolution microscopy relative to control; assay type: functional
Summary of the method: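 BJ-HELT fibroblasts given 1 μM, then double immunofluorescence for γH2AX and TRF1 with DAPI, imaged by deconvolution microscopy. In a single plane, 30 γH2AX-positive cells scored; cells with at least four γH2AX/TRF1 colocalizations counted as TIF-positive. Mean TIFs per nucleus also scored. Mean ± SD, three experiments.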

U2OS = experiment: Cytotoxicity against human U2OS cells assessed as inhibition of cell survival after 4 days by clonogenic assay; assay type: functional, cell-based; summary of the method: as §3
HT-29 [14] = experiment: Induction of apoptosis in human HT-29 cells assessed as late apoptotic cells at 2 uM measured on day 5 by Annexin V/propidium iodide staining-based flow cytometric analysis (reference value: 10%); assay type: functional
HT-29 [15] = experiment: Cell cycle arrest in human HT-29 cells assessed as accumulation at subG1 phase at 2 uM by […]propidium iodide staining-based flow cytometric analysis; assay type: functional; conditions: TDE = time-dependent effect
Summary of the method: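 HT29 cells cultured with or without 2 μM and sampled on days 4, 5 and 6. Cells fixed in 70% ethanol, stained 30 min at room temperature in the dark with PI (50 μg/mL) plus RNase A, and analysed by flow cytometry (20000 events). Sub-G1 fraction taken as the apoptotic measure.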

HT-29 [16] = experiment: Cytotoxicity against human HT-29 cells assessed as inhibition of cell survival after 4 days by clonogenic assay; assay type: functional, cell-based; summary of the method: as §3
HT-29 [17] = experiment: Induction of apoptosis in human HT-29 cells assessed as early apoptotic cells at 2 uM measured on day 5 by Annexin V/propidium iodide staining-based flow cytometric analysis (reference value: 4%); assay type: functional

| Activity (Homo sapiens [1]) | Activity (Homo sapiens [2]) | Activity (Homo sapiens [3]) | Activity (Homo sapiens [4]) | Activity (Homo sapiens [5]) | Activity (Homo sapiens [6]) | SMILES | Activity (BJ [7]) | Activity (BJ [8]) | also measured |
| --- | --- | --- | --- | --- | --- | --- | --- | --- | --- |
| inactive | inactive | inactive | inactive |  |  | Cc1cc(NC(=O)c2cc(-c3ccccc3O)no2)nn1CC(=O)N1CCOCC1 |  |  |  |
| inactive | inactive | inactive | inactive | inactive | inactive | Clc1ccc2[nH]c(-c3ccc(OCCCN4CCN(c5ccccc5)CC4)cc3)nc2c1 | Active | Non-toxic |  |
|  |  |  |  | Active |  | Cn1c(=O)c2cc(C(=O)NCCN3CCC(Cc4ccccc4)CC3)sc2c2ccccc21 | 60% | Non-toxic | Activity (Homo sapiens [9]): Active; Activity (BJ [10]): Non-toxic; Activity (Homo sapiens [11]): Active; Activity (HeLa): Dose-dependent effect; IC50 (HeLa; 96 h): 1000 nM; Activity (Homo sapiens [12]): Active; Activity (BJ [13]): <=50%; ΔTm (Homo sapiens [6]): 11 °C; Activity (U2OS): Dose-dependent effect; IC50 (U2OS; 96 h): 1000 nM; Activity (HT-29 [14]): 30%; Activity (HT-29 [15]): tde; Activity (HT-29 [16]): Dose-dependent effect; IC50 (HT-29 [16]; HT-29, 96 h): 1000 nM; Activity (HT-29 [17]): 37% |
| inactive | inactive | inactive | inactive | inactive | inactive | COc1ccc(NC(=O)c2ccc(CN3CCC(Cc4ccccc4)CC3)cc2)cc1OC | Active | Non-toxic |  |
